Experimental findings from ChEMBL document CHEMBL1153940, “Anthranilic acid based CCK1 receptor antagonists: blocking the receptor with the same 'words' of the endogenous ligand” (Bioorg Med Chem, 2009) are described below.

Experiment [1] concerns the target T1, Cholecystokinin receptor type A (Rattus norvegicus, UniProt P30551).
T1 sequence (P30551 whole entry): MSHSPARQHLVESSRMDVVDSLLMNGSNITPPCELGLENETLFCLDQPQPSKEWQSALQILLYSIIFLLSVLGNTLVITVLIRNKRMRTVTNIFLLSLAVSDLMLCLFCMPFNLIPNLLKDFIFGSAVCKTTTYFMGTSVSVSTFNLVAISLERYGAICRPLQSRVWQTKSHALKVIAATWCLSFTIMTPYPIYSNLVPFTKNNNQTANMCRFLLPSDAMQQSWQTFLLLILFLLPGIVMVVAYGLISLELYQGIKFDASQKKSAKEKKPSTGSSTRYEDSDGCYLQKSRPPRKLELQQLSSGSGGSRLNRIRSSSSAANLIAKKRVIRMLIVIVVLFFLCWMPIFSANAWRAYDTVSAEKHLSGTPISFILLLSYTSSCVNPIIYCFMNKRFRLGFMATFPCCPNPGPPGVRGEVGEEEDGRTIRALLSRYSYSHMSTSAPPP
As to the kind of experiment: Displacement of [125I]BH-CCK8 from CCK1 receptor in Sprague-Dawley rat pancreatic acinar cells. In outline: (§1)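 Pancreatic acini were obtained by enzymatic digestion from male Sprague Dawley rats fasted 18–24 h with water allowed. Cells were incubated with 25 pM (final) [125I]BH-CCK-8 and competitors at 37 °C for 30 min with shaking. The reaction was stopped with ice-cold Hepes-Ringer (1% BSA, soybean trypsin inhibitor, pH 7.4), then centrifuged 5 min at 12,500g, and pellet radioactivity was measured.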
On the technique in general: In a radioligand displacement assay an active substance lowers the binding of a labelled ligand.

Experiment [2] concerns the target Gastrin/cholecystokinin type B receptor (Cavia porcellus, UniProt H0VZC5). Put plainly: Displacement of [125I]BH-CCK8 from CCK2 receptor in Hartley guinea pig cerebral cortex.
The test system of experiment [3] is Gastrin/cholecystokinin type B receptor (Cavia porcellus). As to the kind of experiment: Displacement of [125I]BH-CCK8 from CCK2 receptor in Hartley guinea pig cerebral cortex at 30 uM.
Experiment [4] has the same test system. As to the kind of experiment: Displacement of [125I]BH-CCK8 from CCK2 receptor in Hartley guinea pig cerebral cortex at 10 uM.
The target in experiment [5] is T2, Cholecystokinin receptor type A (Cavia porcellus) (UniProt Q63931).
T2 sequence (whole entry): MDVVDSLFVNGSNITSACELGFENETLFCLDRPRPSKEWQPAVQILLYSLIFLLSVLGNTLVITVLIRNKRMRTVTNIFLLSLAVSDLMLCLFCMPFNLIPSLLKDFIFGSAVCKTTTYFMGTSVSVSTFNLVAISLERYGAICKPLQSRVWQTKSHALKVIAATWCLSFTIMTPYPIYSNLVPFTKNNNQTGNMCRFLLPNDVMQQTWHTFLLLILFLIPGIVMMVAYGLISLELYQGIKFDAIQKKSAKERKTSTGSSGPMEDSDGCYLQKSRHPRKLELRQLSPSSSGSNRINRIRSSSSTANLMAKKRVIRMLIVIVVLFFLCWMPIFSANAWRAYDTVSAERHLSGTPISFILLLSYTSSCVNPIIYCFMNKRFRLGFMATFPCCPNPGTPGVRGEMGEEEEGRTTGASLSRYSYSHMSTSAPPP
As to the kind of experiment: Antagonist activity against CCK1 receptor in Hartley guinea pig gallbladder assessed as inhibition of CCK-8- stimulated contraction at 1 uM. The experiment is classed as functional. In outline:
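Circular smooth-muscle strips (about 3 × 15 mm) hung in organ baths of Krebs–Henseleit at 32 °C, gassed 95% O2–5% CO2, and equilibrated 60 min with washes every 15 min. Antagonist or vehicle was applied 5 min before a submaximal (70–80%) CCK-8 concentration. Isometric contraction was recorded and activity expressed as percent inhibition of agonist contraction.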

In experiment [6] the target is T3, Cholecystokinin receptor type A (Rattus norvegicus) (UniProt P30551).
T3 sequence (whole entry): T1 sequence (P30551 whole entry)
As to the kind of experiment: Displacement of [125I]BH-CCK8 from CCK1 receptor in Sprague-Dawley rat pancreatic acinar cells at 3 uM. In outline:
as §1

Experiment [7] has as its target T3, Cholecystokinin receptor type A (Rattus norvegicus). As to the kind of experiment: Displacement of [125I]BH-CCK8 from CCK1 receptor in Sprague-Dawley rat pancreatic acinar cells at 10 uM. An outline of the steps:
as §1

The subject of experiment [8] is Gastrin/cholecystokinin type B receptor (Cavia porcellus). As to the kind of experiment: Displacement of [125I]BH-CCK8 from CCK2 receptor in Hartley guinea pig cerebral cortex at 1 uM.

Chain of Gastrin/cholecystokinin type B receptor (H0VZC5 1-426): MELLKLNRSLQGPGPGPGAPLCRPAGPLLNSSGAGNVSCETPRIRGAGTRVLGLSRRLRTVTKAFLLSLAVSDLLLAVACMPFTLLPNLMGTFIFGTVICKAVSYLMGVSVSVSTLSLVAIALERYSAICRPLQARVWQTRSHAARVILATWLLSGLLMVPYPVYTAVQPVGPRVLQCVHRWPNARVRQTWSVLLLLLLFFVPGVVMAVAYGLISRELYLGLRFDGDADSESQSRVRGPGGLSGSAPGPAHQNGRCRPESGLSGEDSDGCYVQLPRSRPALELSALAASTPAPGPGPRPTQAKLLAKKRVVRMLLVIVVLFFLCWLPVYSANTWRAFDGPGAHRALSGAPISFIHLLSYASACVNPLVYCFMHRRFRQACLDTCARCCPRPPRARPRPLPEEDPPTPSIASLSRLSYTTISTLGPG

`O=C(Nc1ccccc1C(=O)NC(Cc1ccccc1)C(=O)O)c1cc2ccccc2[nH]1` (stereo unspecified): the values for the IC50 in experiment [1] and in experiment [2] were 197 nM and 16400 nM, respectively.
On the same counts, the results for `CC(C)C[C@@H](NC(=O)c1ccccc1NC(=O)c1cc2ccccc2[nH]1)C(=O)O` are 46 nM and 14700 nM.
With `CSCC[C@H](NC(=O)c1ccccc1NC(=O)c1cc2ccccc2[nH]1)C(=O)O`, the half-inhibitory concentration (IC50) in experiment [1] came out at 2750 nM. Moreover, in experiment [3], the Activity came to 31%.
In the case of `CSCC[C@@H](NC(=O)c1ccccc1NC(=O)c1cc2ccccc2[nH]1)C(=O)O`, the IC50 in experiment [1] amounted to 27 nM; in experiment [2], 11400 nM.
With `CSCCC(NC(=O)c1ccccc1NC(=O)c1cc2ccccc2[nH]1)C(=O)O` (stereo unspecified), in experiment [1], the IC50 was found to be 52 nM. The same compound gave an Activity in experiment [4] of less than 20%. Besides, the inhibition in experiment [5] stood at 100%.
In the case of `O=C(O)CNC(=O)c1ccccc1NC(=O)c1cc2ccccc2[nH]1`, the IC50 in experiment [1] was 5520 nM.
For the compound `CCCCCN(CCCCC)C(=O)C(Cc1ccccc1)NC(=O)c1ccccc1NC(=O)c1cc2ccccc2[nH]1` (stereo unspecified), the Activity in experiment [6] and in experiment [3] was less than 20% each time.
Regarding `O=C(Nc1ccccc1C(=O)NCCc1c[nH]c2ccccc12)c1cc2ccccc2[nH]1`, the Activity in experiment [6] and in experiment [4] was less than 20% in each case.
On to `O=C(Nc1ccccc1C(=O)NCCc1ccccc1)c1cc2ccccc2[nH]1`, for which the Activity in experiment [6] and in experiment [4] was less than 20% in each case.
For the compound `O=C(O)CCCNC(=O)c1ccccc1NC(=O)c1cc2ccccc2[nH]1`, the Activity in experiment [6] and in experiment [3] was less than 20% throughout.
In the case of `O=C(O)CCNC(=O)c1ccccc1NC(=O)c1cc2ccccc2[nH]1`, the Activity in experiment [6] and in experiment [3] was less than 20% each time.
In the case of `CC(NC(=O)c1ccccc1NC(=O)c1cc2ccccc2[nH]1)C(=O)O` (racemic), in experiment [1], the half-maximal inhibitory concentration (IC50) came to 3240 nM. In experiment [4], the Activity is less than 20%.
On the same counts, the results for `CC(Cc1ccccc1)NC(=O)c1ccccc1NC(=O)c1cc2ccccc2[nH]1` (racemic) are 3150 nM and less than 20%.
In experiment [2], `O=C(O)CC(Cc1ccccc1)NC(=O)c1ccccc1NC(=O)c1cc2ccccc2[nH]1` (racemic) gave an IC50 of 16900 nM. The compound also registered an Activity in experiment [7] of 25%.
The compound `O=C(Nc1ccccc1C(=O)NC(Cc1c[nH]c2ccccc12)C(=O)O)c1cc2ccccc2[nH]1` (racemic) had a 50% inhibitory concentration (IC50) in experiment [1] of 445 nM.
On the same count and under the same terms, the value for `O=C(Nc1ccccc1C(=O)NC(Cc1ccc(O)cc1)C(=O)O)c1cc2ccccc2[nH]1` (racemic) was 2070 nM.
`NC(=O)C(Cc1ccccc1)NC(=O)c1ccccc1NC(=O)c1cc2ccccc2[nH]1` (racemic) showed an IC50 in experiment [1] of 8530 nM. Moreover, the Activity in experiment [4] was less than 20%.
The corresponding values for `O=C(Nc1ccccc1C(=O)NC(Cc1ccc(OCc2ccccc2)cc1)C(=O)O)c1cc2ccccc2[nH]1` (racemic) are 1160 nM and less than 20%.
For `CC(C)C(NC(=O)c1ccccc1NC(=O)c1cc2ccccc2[nH]1)C(=O)O` (racemic), the half-inhibitory concentration (IC50) in experiment [1] worked out at 288 nM.
Consider `CC(C)CC(NC(=O)c1ccccc1NC(=O)c1cc2ccccc2[nH]1)C(=O)O` (racemic), for which, in experiment [1], the IC50 worked out at 83 nM. For the same compound, in experiment [5], the inhibition is 100%.
As to `CSCCC(NC(=O)c1ccccc1NC(=O)c1cc2ccccc2n1C)C(=O)O` (racemic), the half-inhibitory concentration (IC50) in experiment [1] came to 92 nM. In experiment [4], the Activity was less than 20%.
As for `CCOC(=O)C(Cc1ccccc1)NC(=O)c1ccccc1NC(=O)c1cc2ccccc2[nH]1` (racemic), the figures for the Activity in experiment [6] and in experiment [3] were 20% and less than 20%, respectively.
`O=C(Nc1ccccc1C(=O)NC(CO)Cc1ccccc1)c1cc2ccccc2[nH]1` (racemic): the Activity in experiment [6] was determined as 32%.
With `O=C(O)CC(NC(=O)c1ccccc1NC(=O)c1cc2ccccc2[nH]1)C(=O)O` (racemic), the Activity in experiment [8] and in experiment [7] was less than 20% in each case.
With `O=C(O)CCC(NC(=O)c1ccccc1NC(=O)c1cc2ccccc2[nH]1)C(=O)O` (racemic), the Activity in experiment [4] and in experiment [7] was less than 20% each time.

The IC50 is the midpoint of a concentration-inhibition curve. By inhibition is commonly meant the share of the control response that was lost under treatment.
